Screening data (PubChem BioAssay)
CYP2C9 activ – increases human cytochrome P450 2C9 activity; P11712; recombinant CYP2C9, luciferin-H conversion, luminescence; active compounds read high; factor 1 = untreated enzyme, 0 = blocked; activation factor at 5 µM; hit rate 1.4% among 96,000;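 active means activation factor of 2 or more for CYP2C9 at a 5 µM dose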;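 further: 0 = sulfaphenazole-blocked wells and 1 = vehicle-only wells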
CYP2C9 inhib – blocks human cytochrome P450 2C9 | CYP2C9 Supersomes, luciferin-H conversion, luminescence | inhibition, % at 5 µM | hit rate 20% among 96,000;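 active means blocking of liver enzyme CYP2C9 beyond about 50% at 5 µM, limit read from the data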
Cav3 T inh – inhibitors of human Cav3.2 T-type calcium channel | O95180 | Cav3.2-expressing cells, Fluo-4 calcium fluorescence FDSS; active compounds read low | B-score at 10 µM | hit rate 4% among 100,000;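 active means single-dose well whose peak fluorescence ratio is a statistical outlier from its plate by either plate-standardised score or position-corrected B-score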
CYP2C19 activ – activators of human cytochrome P450 2C19. recombinant CYP2C19, luciferin-H EGE luminescence; active compounds read high; 0 = fully inhibited enzyme, 1 = untreated enzyme. 96,000 tested, under 10 active. AID 1025. activation factor at 5 µM;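 active means activation factor of at least 2 at 5 µM in the primary screen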;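 further: 0 = wells with 2.5 mM tranylcypromine and 1 = vehicle-only wells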
Target sequence (P33261 whole entry, looked up): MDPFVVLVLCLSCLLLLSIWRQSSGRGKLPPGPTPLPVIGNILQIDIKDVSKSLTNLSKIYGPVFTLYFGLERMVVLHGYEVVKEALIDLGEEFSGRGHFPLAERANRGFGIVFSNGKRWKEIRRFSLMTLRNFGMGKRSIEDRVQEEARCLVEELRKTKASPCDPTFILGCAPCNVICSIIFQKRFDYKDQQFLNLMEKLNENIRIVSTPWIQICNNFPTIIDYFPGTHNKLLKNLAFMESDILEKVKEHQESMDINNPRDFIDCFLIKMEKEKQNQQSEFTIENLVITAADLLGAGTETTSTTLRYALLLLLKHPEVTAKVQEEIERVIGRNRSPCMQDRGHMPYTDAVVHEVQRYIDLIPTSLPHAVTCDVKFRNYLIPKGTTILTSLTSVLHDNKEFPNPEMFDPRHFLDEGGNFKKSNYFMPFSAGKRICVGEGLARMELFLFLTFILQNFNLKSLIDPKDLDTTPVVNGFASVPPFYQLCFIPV
HIV Rev-RRE inh – disrupts HIV-1 Rev binding to RRE RNA; P05866; Rev peptide-RRE RNA binding, FRET; inhibition, % at 8 µM; hit rate 0.79% among 97,000;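 active means inhibition above the screen-wide mean plus 3 SD, cut at about 35% in these data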;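 further: 0% = median DMSO wells and 100% = median Neomycin B control wells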
Target sequence (P05866 whole entry, looked up): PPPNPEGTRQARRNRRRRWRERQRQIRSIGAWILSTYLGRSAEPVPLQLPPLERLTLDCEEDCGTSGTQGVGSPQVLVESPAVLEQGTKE
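Probe or stimulus: fluorescein-Rev peptide as binding partner; assay system: Cy5-tagged RRE RNA duplex with fluorescein-tagged Rev peptide; timing: 5 min compound–RNA preincubation, then 15 min with peptide, 25 °C; medium: HEPES pH 7.5 buffer with KCl, MgCl2, NaCl and EDTA; signal: fluorescein-to-Cy5 FRET, 480 nm excitation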
CYP2C19 inh – inhibitors of human CYP2C19. inhibition, % at 5 µM. CYP2C19 Supersomes, luciferin-H EGE luminescence, 30 min. P33261. AID 778. hit rate 21% among 96,000;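 active means CYP2C19 inhibition above a set limit at 5 µM in the primary screen, cut at about 50% in these data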;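 further: plate controls were negative control wells for no effect and 2.5 mM tranylcypromine positive control for full effect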
* = called active by the depositor; . = no result given. Compounds with a hit are over-represented: about 27% of the library has one in this group of screens.

SMILES	CYP2C9 activ	CYP2C9 inhib	Cav3 T inh	CYP2C19 activ	HIV Rev-RRE inh	CYP2C19 inh
O=C(C1CCCN(S(=O)(=O)c2ccccc2)C1)N1CCN(c2ncccn2)CC1 (stereo not given)	.	.	0.0375	.	-4.2	.
O=C1NC2(CCCC2)N=C1c1ccc(Cl)cc1	0.8	19.7	-0.26	0.2	5.5	84.1*
COc1ccc(C(=O)Nc2ccc3c(c2)OCCO3)cc1	.	.	1.26	.	6.8	.
O=C(COc1ccccc1Cl)NC(=S)N1CCc2ccccc21	1.1	-9.5	-2.05	0.9	-1.9	6.5
Cc1ccc(CSCC(=O)Nc2ccc3c(c2)OCO3)cc1	0.7	32.5	.	0.4	3.4	59.4*
CCCCSc1nnc(CSc2nc3nc(C)cc(C)n3n2)o1	0.9	6.5	-0.356	0.6	1.1	40.3
COc1c(O)cc2oc(-c3ccc(O)cc3)cc(=O)c2c1O	.	.	-0.874	.	.	.
CCOC(=O)c1c(C)cc(C)n2c1nc1ccccc12	1.2	-23.6	0.959	1.2	6.1	-18.3
Cc1cccc(C(=O)NNC(=O)c2ccc(Cl)cc2)c1O	2.9*	-191.0	-0.112	0.5	1.2	50.3*
CC(=O)N(c1ccc2oc(=O)sc2c1)S(=O)(=O)c1ccccc1	0.9	14.3	0.941	0.4	-0.1	64.7*
CN(Cc1ccccc1)C(=O)Cn1cccc1C(=O)c1ccccc1	0.7	29.7	-0.762	0.3	0.1	69.8*
Cc1cc(C(=O)NNC(=S)NC(C)c2ccccc2)c2ccccc2n1 (stereo not given)	0.4	55.4*	0.273	1	3.9	-3.7
COc1ccc(CCNC(=O)COC(=O)c2cnc(C)cn2)cc1	0.7	27.1	-0.533	1	1.4	4.7
CCOC(=O)c1c(C)c(C(=O)NCC2CCCO2)c(C)n1C (stereo not given)	1.6	-64.8	0.629	0.9	5.8	7.1
O=C(CSc1nc2sc3c(c2c(=O)n1-c1ccccc1)CCCC3)NCc1ccco1	1.1	-10.0	.	1.1	5.6	-8.1
O=C(NCc1cccs1)C1CCN(S(=O)(=O)c2cccc3cccnc23)CC1	1.8	-76.6	0.159	0.5	.	53.8*
O=C(CSc1cn(CCNC(=O)c2ccccc2)c2ccccc12)NCc1ccco1	0	97.2*	-1.16	0	1.8	99.0*
O=C(CSc1nc2ccccc2o1)Nc1ccc(N2CCOCC2)cc1	0.8	23.5	0.0669	0.8	1.6	22.3
Cc1nnc(NC(=O)c2ccc(C)c(S(=O)(=O)N3CCCCCC3)c2)s1	1.1	-8.7	-0.125	1	13.6	-3.7
CCN(CC)S(=O)(=O)c1ccc(C(=O)Nc2c3c(nn2C(C)(C)C)CS(=O)(=O)C3)cc1	0.2	76.2*	0.69	1	1.4	-3.3
CCC(=O)Nc1nc2ccccc2n1Cc1ccc(C)cc1	0.7	33.0	-0.614	0.2	2.2	81.0*
CCn1c(SCC(=O)c2cc(OC)ccc2OC)nnc1C1CC1	1	-2.7	0.532	0.1	3.4	93.9*
Cc1cc(C)c2nc(N3CCCN(C(=O)c4cnccn4)CC3)c(C#N)cc2c1	0.7	31.8	1.63	0.6	3.1	35.7
COc1ccc(C)cc1S(=O)(=O)N(C)CC(=O)Nc1ccccc1	0.1	89.8*	0.00643	0.1	-0.9	91.3*
CC(C(=O)N1c2ccc(F)cc2CCC1C)N1C(=O)c2ccccc2C1=O (stereo not given)	0.5	45.1	0.066	0.3	5.9	69.0*
SMILES	CYP2C9 activ	CYP2C9 inhib	Cav3 T inh	CYP2C19 activ	HIV Rev-RRE inh	CYP2C19 inh
O=C(Cc1c(F)cccc1Cl)Nc1ccncc1	0.3	70.6*	1.03	0.2	6.6	81.5*
CC(C)c1nnc(NC(=O)CCCCCN2C(=O)C3C4C=CC(C4)C3C2=O)s1 (stereo not given)	0.8	19.1	0.361	1	-2.8	-1.9
COc1ccccc1-c1nnc(SCC(=O)Nc2ccc(S(N)(=O)=O)cc2)n1C	0.2	76.5*	0.591	0.6	-0.1	38.0
Cc1cc(S(=O)(=O)N(C)CCc2ccccc2)ccc1-n1cnnn1	0.7	26.2	1.61	0.4	1.8	57.2*
NC(=O)c1cnn(Cc2ccc(Cl)cc2)c1N	1	3.4	0.0905	1	7.0	-4.7
CC(=O)C1=C(c2ccccc2)NC(=O)NC1c1ccccc1OCC(=O)NCc1ccccc1 (stereo not given)	0.1	94.7*	-1.16	0.1	14.1	89.8*
CC1=C(C(=O)Nc2cccnc2)C(c2cccnc2)n2nc(-c3cccs3)nc2N1 (stereo not given)	0.5	47.0	-1.07	0.8	0.8	23.8
Cc1ccc(NC(=O)CN(C)S(=O)(=O)c2cccc3cccnc23)cc1	0.2	77.8*	0.97	0.6	2.0	41.1
COC(=O)CC/C(C)=N\Nc1ccc([N+](=O)[O-])cc1[N+](=O)[O-]	0.9	10.5	-0.407	0.9	6.2	8.3
O=C(Cc1cccs1)Nc1nnc(Cc2ccc(F)cc2)s1	0.9	6.6	.	0.8	-6.8	15.4
COc1ccccc1NC(=O)Cn1nnc(-c2ccccc2NC(=O)c2cc3ccccc3oc2=O)n1	0.8	23.9	0.286	1	5.8	-4.4
COc1ccc(CCNC(=O)CC2Nc3ccccc3NC2=O)cc1OC (stereo not given)	0.7	27.1	-0.359	0.8	4.2	20.7
C=CCOc1ccc(/C(O)=C2/C(=O)C(=O)N(CCCn3ccnc3)C2c2cccs2)cc1 (stereo not given)	0.6	38.2	-0.0185	0.7	3.4	31.4
Cc1cc2cc(CNC(=O)NC3CCCCC3)ccc2[nH]1	1.8	-76.5	-0.0215	0.2	1.5	76.5*
COc1cccc(/C=C/c2ccncc2)c1OC	0	98.2*	.	0	1.1	99.2*
COc1ccc(S(=O)(=O)N2CCN(Cc3ccccc3)CC2)cc1	1.1	-11.4	-0.00536	0.1	11.7	89.0*
CCOc1cc(S(=O)(=O)N2CCN(Cc3ccccc3)CC2)ccc1Br	0.6	40.9	.	0	15.6	96.9*
Cc1ccnc2ccc(-c3nc4ccccc4o3)cc12	1	-0.5	0.053	0.8	0.8	18.2
O=C(CN(C(=O)Cn1nnc(-c2cccs2)n1)c1cnc2ccccc2c1)NCC1CCCO1 (stereo not given)	0.3	74.6*	0.0422	0.7	.	34.9
O=C(NCc1ccco1)C1CC(c2ccc(C(F)(F)F)cc2)=NO1 (stereo not given)	.	.	-1.11	.	.	.
